From ChEMBL document CHEMBL3046625, “Herbicidal and Fungicidal Activities of Lactones in Kava (Piper methysticum)” (2006) come the findings set out here.

What all share (type): functional
Assay [1] has as its system Trichoderma viride. The assay is described as follows: Antifungal activity against Hypocrea rufa assessed as growth inhibition at 10 ppm after 4 days relative to untreated control. The note with it: 96 h, read-out: GI. The method in brief: (§1)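 Fungal cultures kept on potato dextrose agar (PDA) and subcultured on fresh medium for 3 days before testing. PDA plates held kava lactones dissolved in water at 10 or 50 ppm. Plates were inoculated with plugs from the actively growing fungal margin and incubated at 25 °C for 4 days. Distilled-water controls. Completely randomized design, at least three replicates, ANOVA.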

Assay [2] has as its system Echinochloa crus-galli. Nature of the assay: Herbicidal activity against Echinochloa crus-galli (barnyard grass) assessed as inhibition of shoot length at 1 ppm relative to untreated control. The method in brief:
(§2)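 Pure reference kava lactones diluted to 1 and 10 ppm. Seeds were sterilized in 1% sodium hypochlorite for 30 min and rinsed in distilled water; germination >80%. Five replicates were incubated at 25 °C, 4000 lx, 8/16 h day/night, 75% humidity. Distilled-water controls. After 7 days, germinated seeds were counted and shoot and root lengths measured.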

Assay [3] relates to Echinochloa crus-galli. The assay is described as follows: Herbicidal activity against Echinochloa crus-galli (barnyard grass) assessed as inhibition of germination at 10 ppm relative to untreated control. The method in brief:
as §2

Assay [4] has as its system Echinochloa crus-galli. The assay is described as follows: Herbicidal activity against Echinochloa crus-galli (barnyard grass) assessed as inhibition of germination at 1 ppm relative to untreated control. The gist of the method:
as §2

In assay [5] the test system is Lactuca sativa. The assay is described as follows: Herbicidal activity against Lactuca sativa cv. Great Lakes 366 (lettuce) assessed as inhibition of root length at 10 ppm relative to untreated control. The method in brief: as §2
Assay [6] relates to Lactuca sativa. The assay is described as follows: Herbicidal activity against Lactuca sativa cv. Great Lakes 366 (lettuce) assessed as inhibition of root length at 1 ppm relative to untreated control. The method in brief:
as §2

Assay [7] relates to Lactuca sativa. Nature of the assay: Herbicidal activity against Lactuca sativa cv. Great Lakes 366 (lettuce) assessed as inhibition of shoot length at 10 ppm relative to untreated control. The gist of the method:
as §2

Assay [8] concerns Lactuca sativa. The assay is described as follows: Herbicidal activity against Lactuca sativa cv. Great Lakes 366 (lettuce) assessed as inhibition of shoot length at 1 ppm relative to untreated control. The method in brief: as §2
The subject of assay [9] is Lactuca sativa. The assay is described as follows: Herbicidal activity against Lactuca sativa cv. Great Lakes 366 (lettuce) assessed as inhibition of germination at 10 ppm relative to untreated control. The gist of the method:
as §2

For assay [10], the system named is Lactuca sativa. Nature of the assay: Herbicidal activity against Lactuca sativa cv. Great Lakes 366 (lettuce) assessed as inhibition of germination at 1 ppm relative to untreated control. The gist of the method: as §2
For assay [11], the system named is Fusarium solani. The assay is described as follows: Antifungal activity against Fusarium solani assessed as growth inhibition at 10 ppm after 4 days relative to untreated control. The note with it: 96 h, read-out: GI. The gist of the method:
as §1

For assay [12], the system named is Colletotrichum gloeosporioides. The assay is described as follows: Antifungal activity against Colletotrichum gloeosporioides assessed as growth inhibition at 50 ppm after 4 days relative to untreated control. Conditions: 96 h, read-out: GI. The method in brief:
as §1

Assay [13] has as its system Colletotrichum gloeosporioides. Nature of the assay: Antifungal activity against Colletotrichum gloeosporioides assessed as growth inhibition at 10 ppm after 4 days relative to untreated control. The note with it: 96 h, read-out: GI. The gist of the method:
as §1

In assay [14] the test system is Echinochloa crus-galli. The assay is described as follows: Herbicidal activity against Echinochloa crus-galli (barnyard grass) assessed as inhibition of root length at 10 ppm relative to untreated control. The method in brief:
as §2

Assay [15] has as its system Echinochloa crus-galli. The assay is described as follows: Herbicidal activity against Echinochloa crus-galli (barnyard grass) assessed as inhibition of root length at 1 ppm relative to untreated control. The gist of the method: as §2
Assay [16] deals with Echinochloa crus-galli. The assay is described as follows: Herbicidal activity against Echinochloa crus-galli (barnyard grass) assessed as inhibition of shoot length at 10 ppm relative to untreated control. The method in brief: as §2
The test system of assay [17] is Trichoderma viride. Nature of the assay: Antifungal activity against Hypocrea rufa assessed as growth inhibition at 50 ppm after 4 days relative to untreated control. Conditions: 96 h, read-out: GI. The method in brief:
as §1

The subject of assay [18] is Fusarium oxysporum. Nature of the assay: Antifungal activity against Fusarium oxysporum assessed as growth inhibition at 50 ppm after 4 days relative to untreated control. The note with it: 96 h, read-out: GI. The gist of the method:
as §1

The subject of assay [19] is Fusarium oxysporum. The assay is described as follows: Antifungal activity against Fusarium oxysporum assessed as growth inhibition at 10 ppm after 4 days relative to untreated control. Conditions: 96 h, read-out: GI. The method in brief: as §1
Assay [20] deals with Fusarium solani. Nature of the assay: Antifungal activity against Fusarium solani assessed as growth inhibition at 50 ppm after 4 days relative to untreated control. Conditions: 96 h, read-out: GI. The method in brief: as §1

In general, inhibition refers to how much of the control response was suppressed. Turning to `COc1cc(/C=C/c2ccccc2)oc(=O)c1` [DESMETHOXYYANGONIN], the inhibition of growth at 10 ppm in [1] stood at 0%; in assay [11], 27.4%; in [13] it was 0%; in assay [19], 11.6%. Further, the inhibition at 1 ppm in assay [2] was 31.7%; in assay [4], 43.3%; in [6], 50.3%; in assay [8] it was 74.9%; in assay [10], 48.1%; in assay [15] it was 46.4%. The inhibition at 10 ppm in assay [3] was found to be 60%; in [5], 63.3%; in assay [7] it was 82.4%; in assay [9] it was 59.2%; in [14], 51.3%; in assay [16] it was 59.9%. Further, the inhibition of growth at 50 ppm in assay [12] worked out at 22.2%; in [17], 0%; in assay [18], 24.6%; in [20], 33.9%.
As for `COC1=CC(=O)O[C@@H](CCc2ccccc2)C1` [DIHYDROKAWAIN], the inhibition of growth at 10 ppm is 0% in assay [1], 0% in [11], 0% in assay [13] and 10.1% in [19]. Also, the figures for the inhibition at 1 ppm in assay [2], in assay [4] and in assay [15] were 56.6%, 46.7% and 53.1%, respectively. For the same compound, the inhibition at 10 ppm is 50% in assay [3]; 15.6% in [5]; 74.3% in assay [7]; 25.9% in [9]; 58.9% in assay [14]; 61.2% in assay [16]. Moreover, the inhibition of growth at 50 ppm in assay [12] was determined as 33.3%; in assay [17], 16.2%; in assay [18], 21.7%; in assay [20] it was 38.7%.
As to `COC1=CC(=O)O[C@@H](CCc2ccc3c(c2)OCO3)C1` [DIHYDROMETHYSTICIN], the inhibition of growth at 10 ppm in [1] is 0%; in [11], 40.3%; in assay [13], 0%; in [19], 18.8%. The inhibition at 1 ppm in [2] is 48.6%; in assay [4], 50%; in [15], 32.1%. In addition, the inhibition at 10 ppm is 56.7% in assay [3]; 74.8% in assay [5]; 76.5% in [7]; 89.9% in assay [9]; 48.2% in assay [14]; 55.6% in assay [16]. The inhibition of growth at 50 ppm worked out at 27.8% in assay [12], 0% in assay [17], 31.9% in assay [18] and 48.4% in [20].
`COC1=CC(=O)O[C@@H](/C=C/c2ccccc2)C1` [KAVAIN]: the inhibition of growth at 10 ppm in assay [1] worked out at 0%; in assay [11], 29%; in [13], 0%; in [19] it was 0%. The inhibition at 10 ppm in [3] was found to be 46.7%; in [5], 62.6%; in [7] it was 86.1%; in assay [9], 59.2%; in assay [14], 46.9%; in [16] it was 47.6%. Besides, the inhibition at 1 ppm in assay [4] is 46.7%; in assay [6], 59.9%; in assay [8], 75.9%; in [10], 51.9%; in [15], 39.7%. For the same compound, the inhibition of growth at 50 ppm in [12] was found to be 0%; in [17], 0%; in [18], 17.4%; in assay [20], 29%.
Consider `COC1=CC(=O)O[C@@H](/C=C/c2ccc3c(c2)OCO3)C1` [METHYSTICIN], for which the inhibition of growth at 10 ppm in [1] was found to be 0%; in assay [11], 37.1%; in assay [13] it was 0%; in [19] it was 11.6%. Moreover, the inhibition at 1 ppm came to 55% in assay [2]; 50% in assay [4]; 61.2% in assay [6]; 71.1% in assay [8]; 48.1% in assay [10]; 75.4% in assay [15]. For the same compound, the inhibition at 10 ppm is 60% in [3]; 53.1% in assay [5]; 73.3% in assay [7]; 55.6% in assay [9]; 83.9% in assay [14]; 56% in assay [16]. Besides, the inhibition of growth at 50 ppm came to 0% in assay [12], 0% in [17], 36.2% in assay [18] and 33.9% in assay [20].
Take `COc1ccc(/C=C/c2cc(OC)cc(=O)o2)cc1` [YANGONIN]: the inhibition at 1 ppm in assay [2] is 53.1%; in assay [4], 56.7%; in [6] it was 36.1%; in assay [8], 63.1%; in assay [10], 44.4%; in [15] it was 42.9%. For the same compound, the inhibition at 10 ppm in assay [3] stood at 56.7%; in assay [5], 68%; in assay [7] it was 78.6%; in assay [9], 59.2%; in [14], 43.8%; in assay [16], 58.2%. Further, the inhibition of growth at 50 ppm in [12] came out at 0%; in assay [17], 0%; in [18] it was 39.1%; in assay [20], 41.9%.
